Exocytosis inh: LAMP-1 surface exposure blockers, TALL-104 cells – cell-based, flow cytometry, MLPCN library, primary screen; TALL-104 LAMP-1 surface exposure; cells stimulated with thapsigargin and PMA; inhibition, % at 10 µM; hit rate 0.66% among 360,000; AID 651702, 2012;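 active = inhibition above about 55%, limit read from the data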
SENP1 FRET inh: human SENP1 catalytic domain inhibitors, primary screen, biochemical, FRET, uHTS; recombinant SENP1 catalytic domain, CyPet-SUMO1-YPet FRET cleavage; Sentrin-specific protease 1 (Homo sapiens), Q9P0U3; inhibition, % at 10 µM; hit rate 0.21% among 360,000;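 active = inhibition at least 30% at 10 µM, raw YFP signal under a set limit, fluorescence ratio 0.5 to 1.5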;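 note: 0% = enzyme with DMSO and 100% = no enzyme wells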
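Test system: hSENP1 catalytic domain, recombinant; Amount: 20 pM final SENP1 enzyme; Medium: Tris pH 8 buffer plus EDTA, NaCl, BME, BSA, NP40, catalase; Schedule: 50 min enzyme reaction, room temperature, light-protected; Technique: FRET fluorescence in CFP and YFP emission channels; Controls: no-enzyme wells low, DMSO-plus-enzyme wells high control.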
Myeloid diff 2: induction of myeloid progenitor differentiation, primary screen, cell-based, flow cytometry, MLPCN library. ER-HoxA9 myeloid progenitors, lysozyme-GFP differentiation. calls only at 10 µM. hit rate 1% among 360,000;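 active = normalized GFP-positive differentiation at or above the plate's own cutoff, the solvent-only control mean plus 3 SD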;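 note: cells exposed to compound for four days before flow analysis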
Cardio protect: cardioprotection against H2O2-induced cell death, primary screen, uHTS, H9c2 cells, ATPLite luminescence | H9c2 cardiomyocytes, H2O2 injury protection, 2 h | protection from H2O2 cell death, % at 20 µM | hit rate 0.63% among 360,000 | AID 588492, 2011;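 active = compounds giving at least 50% protection of heart cells from peroxide-induced death in the single-dose screen, raw or plate-pattern-corrected value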;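 note: 0% = DMSO wells with peroxide and 100% = DMSO wells without peroxide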
HNF4A DNA FP: change in binding of human HNF4A to DNA, primary screen, biochemical, fluorescence polarization, FITC-DNA | Hepatocyte nuclear factor 4-alpha (Homo sapiens), P41235 | 1 h | activity change, % at 10 µM | hit rate 0.3% among 360,000 | AID 1224865, 2016; in the data active = activity change above about 30%, passing the limit was not always enough
Pemphigus Ab inh: inhibitors of pemphigus antibody binding to DSG3, primary screen, biochemical, bead-based, flow cytometry, scFv-GFP; binding (percent of control), % at 10 µM; DSG3-coupled beads, scFv-anti-DSG3-GFP binding; hits give low values; hit rate 0.48% among 310,000; Desmoglein-3 (Homo sapiens), P32926; AID 588358, 2011;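 active = binding more than 3 SD below its plate's average and above zero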;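 note: hits lower antibody fragment binding to DSG3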
Myeloid diff: inducers of myeloid progenitor differentiation, confirmation, cell-based, GFP/Mac1 flow cytometry, cherry pick 01; shares compounds with Myeloid diff 2; ER-HoxA9 myeloid progenitors, GFP/Mac1 double-positive flow; calls only; hit rate 2% among 2,300; AID 651706, 2012;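 active = share of green or green-and-red cells above 9 and 9% in run 1 or 4 and 3% in run 2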
GFP autofluor: counter-screen for myeloid differentiation promoters: compound fluorescence | shares compounds with Myeloid diff 2 | ER-HoxA9 myeloid progenitors, no estrogen, GFP autofluorescence flow cytometry; vehicle wells 0%, positive control 100% | fluorescence response, % (concentration not given with the values) | hit rate 7.4% among 2,300;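 active = over 5% cells positive for green fluorescent reporter, or over 2% positive for both it and APC stain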;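 note: range taken on the double positive population between DMSO and positive control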
* hit, by the source's call; i = inactive; · = no result given; + = active, no number. Only some compounds are listed: those with a hit (about 3% of all), similar ones and a draw of the others.

SMILES	Exocytosis inh	SENP1 FRET inh	Myeloid diff 2	Cardio protect	HNF4A DNA FP	Pemphigus Ab inh	Myeloid diff	GFP autofluor
CCCCCC(=O)N1C[C@@H](O)[C@H](n2cc(COC(=O)c3ccccc3)nn2)C[C@@H]1c1ccc(OC)cc1	-2	1	i	2	-1	100	i	0
COc1ccccc1NC(=O)Nc1sccc1-c1nc2ccccc2s1	19	-105	+	5	16	104	i	0
COc1cccc(OC(C)c2ccnc3nc(/N=C/N(C)C)nn23)c1 (centres undefined)	-1	1	i	-6	2	98	i	1
CN(C)CCN1CCc2ccccc21	1	-4	+	6	-3	·	i	0
CN(CCCNC(=O)CCC(=O)N1CCOc2ccc(Cl)cc21)Cc1ccccc1	0	3	i	7	0	98	·	·
COc1ccc(C(=O)Nc2cccc(N(C)S(C)(=O)=O)c2)cc1OC	-2	1	i	0	-3	101	i	0
O=C(NCc1ccccc1)C(C(=O)c1ccc(F)cc1)n1ccccc1=O (centres undefined)	0	0	i	3	6	·	i	1
CC12CS(=O)(=O)CC1SC(=S)N2c1ccccn1 (centres undefined)	-2	3	+	5	1	122	i	0
Cc1cc(O)ccc1Nc1nc(-c2cccnc2)cs1	-18	2	i	-12	2	115	·	·
O=C1C2C(C(=O)N1CC1CCCO1)C1C=CC2C12CC2 (centres undefined)	-1	-1	·	6	-2	121	i	1
O=C(NC1CC1)c1cccc(NC(=O)c2cnn(-c3ccccc3)n2)c1	3	-2	+	10	4	·	i	4
O=C(O)C1C2C=CC(C2)C1C(=O)OC1CC2CCC1C2 (centres undefined)	2	3	+	1	2	103	i	0
OCCCNc1cc(-c2ccnc(Nc3cccc(Cl)c3)n2)ccn1	-4	-31	i	17	0	101	i	0
O=C1c2ccccc2C(=O)N1c1nccs1	12	1	i	1	0	110	·	·
CCOC(=O)CSc1nc(N)c(C#N)c(-c2cccs2)c1C#N	-5	-1	i	-13	-2	116	·	·
COc1ccc(-c2nnc(COc3ccc(Br)cc3C)o2)cc1	-4	1	i	-3	0	104	·	·
CCOC(=O)N1CCC(N2CCN(S(=O)(=O)c3ccc(OC)cc3)CC2)CC1	-2	2	i	-3	-4	107	i	3.5*
C/C(Cc1ccccc1)=N\NC(=O)CNC(=O)c1ccc(Br)cc1	-4	1	+	-2	2	92	i	1
Cc1ccc(C)c(OCCC(=O)NCCc2ccc(S(N)(=O)=O)cc2)c1	-3	1	i	0	1	110	·	·
O=C(Nc1nc(-c2ccc(Cl)cc2)cs1)C1=COCCO1	5	-7	i	-17	0	114	i	0
C(=Nc1ccccc1)c1ccc[nH]1	33	-5	i	4	4	89	·	·
Nc1nc(-c2ccccc2)c(CCCOc2ccc(NC(=O)CBr)cc2)c(=O)[nH]1	3	-5	i	-7	2	85	·	·
CCN(CC)C(=O)CSc1nnc([C@@H](NC(=O)OC(C)(C)C)C(C)C)o1	1	3	i	0	-3	95	i	1
COc1cc(NC(=O)C2CC(c3c(F)cccc3Cl)=NO2)cc(OC)c1OC (centres undefined)	-17	-1	i	-13	1	102	·	·
O=[N+]([O-])c1ccc(Cl)c(NC2=NCCCCC2)c1	-14	0	·	-2	2	94	·	·
SMILES	Exocytosis inh	SENP1 FRET inh	Myeloid diff 2	Cardio protect	HNF4A DNA FP	Pemphigus Ab inh	Myeloid diff	GFP autofluor
N#Cc1c(N)nc(SC2CCCCC2=O)c(C#N)c1-c1ccco1 (centres undefined)	0	-20	i	9	1	101	i	1
Clc1ccc(N/N=C/c2cccnc2)cc1	-4	0	i	-7	-5	101	·	·
Clc1ccc(-c2cn(-c3ccccc3)c3[n+]2CCS3)cc1	-1	0	·	-3	-1	106	·	·
CCOC(=O)C1CCN(Cc2ccc(OCc3ccccc3)c(OC)c2)CC1	4	0	i	5	-5	119	·	·
O=C(NCCCC1CCCC1)C1CCC(=O)N(Cc2cccc(C(F)(F)F)c2)C1 (centres undefined)	0	-1	+	-4	-1	99	i	0
CCCCn1nc(NC(=O)CC(C)C)c2cc3cc(OC)ccc3nc21	8	-22	i	0	-3	90	·	·
CC(C(=O)NNS(=O)(=O)c1cccc(C(F)(F)F)c1)n1nnc(N2CCOCC2)n1 (centres undefined)	-2	0	+	2	4	100	i	0
CCCCCCCNc1cccc(C)c1	-1	-1	i	-8	0	·	i	1
CCN(CC)C(=O)CN1C(=O)C(=O)c2ccccc21	10	-1	i	-4	1	65	i	1
CCSCCC(NC1=CC(=O)CC(C)(C)C1)C(=O)O (centres undefined)	-1	-3	+	4	-1	106	i	0
O=C(CCNc1ccc(F)cc1)c1cccc([N+](=O)[O-])c1	34	-1	i	-10	-5	·	·	·
